Data from ChEMBL document CHEMBL3396959, “Structural requirements for TLR7-selective signaling by 9-(4-piperidinylalkyl)-8-oxoadenine derivatives” (Bioorg Med Chem Lett, 2015).
Activity calls are given as the source filed them. The rule behind the calls is not given here.

Key:
PBMC [1] = test: Induction of TNFalpha production in primary human PBMC after 24 hrs by ELISA method; type: functional, cell-based
Method in brief: (§1)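 Ficoll-isolated healthy-donor PBMCs at 0.5 × 10^6 cells/well in RPMI-1640/10% FBS were stimulated 24 h with aqueous compound. Supernatant TNFa was assayed with a […]. Data are from three donors in triplicate, with SEM shown.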

PBMC [2] = test: Induction of IFNalpha production in primary human PBMC at 0.001 to 10 uM after 24 hrs by ELISA method; type: functional, cell-based
Method in brief: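 Fresh healthy-donor PBMCs were isolated by Ficoll and plated at 0.5 × 10^6 cells/well in RPMI-1640/10% FBS with antibiotics. Aqueous compound formulations were added for 24 h across 0.0001–10 µM. Supernatant IFNa was measured by ELISA. Data are from three donors, each run in triplicate, with SEM shown.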

HEK293 = test: Toxicity against human TLR8 expressing HEK293 cells after 24 hrs by live/dead fixable aqua staining method; type: cell-based; details: hek293, 24 h
Method in brief: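 HEK293-hTLR8 reporter cells were stimulated with compound for 24 h. Cells were then incubated with Live/Dead fixable Aqua dye for 30 min, washed extensively, and read for viability by flow cytometry.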

PBMC [3] = test: Induction of TNFalpha production in primary human PBMC at 0.001 to 10 uM after 24 hrs by ELISA method; type: functional, cell-based; method in brief: as §1
[4] = Induction of IL6 expression in human HLA-DR(+), CD11c(+) and CD123(-) expressing mDC after 24 hrs by intracellular cytokine staining method; type: functional; parameters: concentration or dose not given beside the values
Method in brief: (§2)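 PBMCs were stimulated with aqueous compound for 24 h, with GolgiPlug (10 ng/ml) present for the final 6 h. Cells were washed and surface-stained for lineage markers (mDC HLA-DR+ CD11c+ CD123−; pDC HLA-DR+ CD11c− CD123+). They were then permeabilized with Perm/Fix buffer and stained with fluorochrome-conjugated anti-cytokine antibodies for flow cytometry.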

Toll-like receptor 8 = target: T1, Toll-like receptor 8 (Homo sapiens, UniProt Q9NR97); test: Activation of human TLR8 expressed in HEK293 cells after 24 hrs by NFkappaB-mediated SEAP reporter gene assay; type: cell-based
T1 sequence (Q9NR97 whole entry): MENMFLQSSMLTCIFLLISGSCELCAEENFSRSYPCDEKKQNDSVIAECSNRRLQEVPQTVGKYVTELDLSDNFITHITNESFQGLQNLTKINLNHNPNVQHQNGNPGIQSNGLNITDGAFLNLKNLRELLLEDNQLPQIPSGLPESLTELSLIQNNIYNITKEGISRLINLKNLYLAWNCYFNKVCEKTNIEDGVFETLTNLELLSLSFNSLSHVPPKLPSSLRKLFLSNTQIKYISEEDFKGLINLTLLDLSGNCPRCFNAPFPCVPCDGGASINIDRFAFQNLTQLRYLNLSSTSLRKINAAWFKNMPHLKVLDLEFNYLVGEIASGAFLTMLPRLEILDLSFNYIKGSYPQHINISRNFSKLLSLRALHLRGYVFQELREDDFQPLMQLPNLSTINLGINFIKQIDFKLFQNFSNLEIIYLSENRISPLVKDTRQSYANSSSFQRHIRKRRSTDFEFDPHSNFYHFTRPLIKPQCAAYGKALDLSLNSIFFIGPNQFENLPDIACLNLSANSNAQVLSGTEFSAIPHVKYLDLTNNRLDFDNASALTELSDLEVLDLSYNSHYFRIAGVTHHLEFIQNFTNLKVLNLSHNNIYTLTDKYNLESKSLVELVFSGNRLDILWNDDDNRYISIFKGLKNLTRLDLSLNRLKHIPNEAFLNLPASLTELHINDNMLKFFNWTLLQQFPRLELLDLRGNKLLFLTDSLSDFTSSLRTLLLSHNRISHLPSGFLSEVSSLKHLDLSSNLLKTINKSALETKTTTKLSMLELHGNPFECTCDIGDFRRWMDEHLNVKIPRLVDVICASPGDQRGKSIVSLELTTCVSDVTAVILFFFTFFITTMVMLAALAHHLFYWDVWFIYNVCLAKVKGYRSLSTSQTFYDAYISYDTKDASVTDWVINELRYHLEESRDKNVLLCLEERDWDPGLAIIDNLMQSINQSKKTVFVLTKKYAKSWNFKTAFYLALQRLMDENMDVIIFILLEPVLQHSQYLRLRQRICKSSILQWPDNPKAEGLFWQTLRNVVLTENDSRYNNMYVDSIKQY
Method in brief: (§3)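 HEK293 cells stably transfected with hTLR7 or hTLR8 plus an NF-kB-driven SEAP reporter were kept in DMEM/10% FBS with selection antibiotics. Aqueous compound formulations were added for 24 h, and supernatant SEAP was read colorimetrically. Points were run in triplicate and averaged.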

Toll-like receptor 7 = target: T2, Toll-like receptor 7 (Homo sapiens, UniProt Q9NYK1); test: Activation of human TLR7 expressed in HEK293 cells after 24 hrs by NFkappaB-mediated SEAP reporter gene assay; type: cell-based
T2 sequence (Q9NYK1 whole entry): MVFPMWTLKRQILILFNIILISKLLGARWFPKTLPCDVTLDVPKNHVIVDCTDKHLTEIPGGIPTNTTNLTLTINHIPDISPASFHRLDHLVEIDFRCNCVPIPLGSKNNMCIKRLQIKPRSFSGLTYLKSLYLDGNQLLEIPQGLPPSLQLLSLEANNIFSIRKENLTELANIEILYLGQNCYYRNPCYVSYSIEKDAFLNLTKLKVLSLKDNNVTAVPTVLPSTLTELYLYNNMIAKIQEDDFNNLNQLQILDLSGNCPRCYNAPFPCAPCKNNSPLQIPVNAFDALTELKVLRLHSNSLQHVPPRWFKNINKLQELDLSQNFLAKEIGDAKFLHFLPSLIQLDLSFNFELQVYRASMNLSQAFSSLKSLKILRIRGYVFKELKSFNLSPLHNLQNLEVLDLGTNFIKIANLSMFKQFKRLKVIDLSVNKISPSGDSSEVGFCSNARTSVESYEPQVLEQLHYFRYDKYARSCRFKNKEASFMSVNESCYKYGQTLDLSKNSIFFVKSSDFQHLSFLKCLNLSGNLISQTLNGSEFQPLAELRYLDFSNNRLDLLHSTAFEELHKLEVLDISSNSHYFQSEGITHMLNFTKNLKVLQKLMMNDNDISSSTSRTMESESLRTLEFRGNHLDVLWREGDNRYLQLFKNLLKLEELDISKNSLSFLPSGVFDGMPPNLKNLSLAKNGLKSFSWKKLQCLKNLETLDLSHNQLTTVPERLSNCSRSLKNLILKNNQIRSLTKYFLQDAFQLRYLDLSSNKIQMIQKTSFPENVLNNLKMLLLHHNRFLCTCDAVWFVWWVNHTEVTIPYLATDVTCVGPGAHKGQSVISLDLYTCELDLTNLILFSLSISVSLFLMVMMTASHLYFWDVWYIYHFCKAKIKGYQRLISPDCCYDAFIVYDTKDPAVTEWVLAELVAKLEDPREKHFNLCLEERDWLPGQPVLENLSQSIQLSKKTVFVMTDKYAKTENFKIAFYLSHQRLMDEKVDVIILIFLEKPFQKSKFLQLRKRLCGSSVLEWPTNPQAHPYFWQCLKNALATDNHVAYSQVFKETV
Method in brief: as §3, with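 “averaged. Activity was scaled to the maximum of a reference agonist set at 100%. EC50 was taken from dose-response curves with 95% CI.” for “averaged.”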

PBMC [5] = test: Induction of IFNgamma production in primary human PBMC after 24 hrs by ELISA method; type: functional, cell-based
PBMC [6] = test: Reduction in IFNalpha production in primary human PBMC at >10 uM after 24 hrs by ELISA method; type: functional, cell-based
Homo sapiens [7] = species on record: Homo sapiens; test: Induction of TNFalpha production in human HLA-DR(+), CD11c(-) and CD123(+) expressing pDC after 24 hrs by […]; type: functional
Homo sapiens [8] = species on record: Homo sapiens; test: Induction of INFalpha production in human HLA-DR(+), CD11c(+) and CD123(-) expressing mDC after 24 hrs by intracellular cytokine staining method; type: functional, cell-based; method in brief: as §2
Homo sapiens [9] = species on record: Homo sapiens; test: Induction of TNFalpha production in human HLA-DR(+), CD11c(+) and CD123(-) expressing mDC after 24 hrs by intracellular cytokine staining
Homo sapiens [10] = species on record: Homo sapiens; test: Induction of INFalpha production in human HLA-DR(+), CD11c(-) and CD123(+) expressing pDC after 24 hrs by […]; type: functional
Homo sapiens [11] = species on record: Homo sapiens; test: Induction of TNFalpha production in human HLA-DR(+), CD11c(-) and CD123(+) expressing pDC after 24 hrs by intracellular cytokine staining method; type: functional, cell-based; method in brief: as §2
Homo sapiens [12] = species on record: Homo sapiens; test: Induction of apoptosis in human HLA-DR(+), CD11c(-) and CD123(+) expressing pDC at 1 nM after 24 hrs by Annexin-V staining method; type: functional
Method in brief: (§4)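 PBMCs were stimulated for 24 h with compound at doses of 0.01 nM, 1 nM, 100 nM and 10 µM. Cells were phenotyped into mDC (HLA-DR+ CD11c+ CD123−) and pDC (HLA-DR+ CD11c− CD123+) and stained with Annexin-V to read apoptosis by flow cytometry.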

Homo sapiens [13] = species on record: Homo sapiens; test: Induction of TNFalpha production in human HLA-DR(+), CD11c(+) and CD123(-) expressing mDC after 24 hrs by intracellular cytokine staining method; type: functional, cell-based; method in brief: as §2
Homo sapiens [14] = species on record: Homo sapiens; test: Induction of INFalpha production in human HLA-DR(+), CD11c(-) and CD123(+) expressing pDC after 24 hrs by intracellular cytokine staining method; type: functional, cell-based; method in brief: as §2
Homo sapiens [15] = species on record: Homo sapiens; test: Induction of apoptosis in human HLA-DR(+), CD11c(+) and CD123(-) expressing mDC at 1 nM after 24 hrs by Annexin-V staining method; type: functional; method in brief: as §4
Homo sapiens [16] = species on record: Homo sapiens; test: Induction of INFalpha production in human HLA-DR(+), CD11c(+) and CD123(-) expressing mDC after 24 hrs by […]; type: functional
Homo sapiens [17] = species on record: Homo sapiens; test: Induction of apoptosis in human HLA-DR(+), CD11c(+) and CD123(-) expressing mDC at 10 uM after 24 hrs by Annexin-V staining method; type: functional; method in brief: as §4
Homo sapiens [18] = species on record: Homo sapiens; test: Induction of apoptosis in human HLA-DR(+), CD11c(-) and CD123(+) expressing pDC at 10 uM after 24 hrs by Annexin-V staining method; type: functional; method in brief: as §4

SMILES | Activity (PBMC [1]) | Activity (PBMC [2]) | Activity (HEK293) | Activity (PBMC [3]) | Activity [4] [%] | EC50 (Toll-like receptor 8; read-out: EC50) [nM] | EC50 (Toll-like receptor 7; read-out: EC50) [nM] | Activity (PBMC [5]) | inhibition (PBMC [6]) | other results
CCCCOc1nc(N)c2[nH]c(=O)n(CCCCC3CCNCC3)c2n1.Cl | Active | Active | Toxic | Dose-dependent effect | 22.3 | 131000 | 150 | Active | Dose-dependent effect | 
CCCCOc1nc(N)c2[nH]c(=O)n(C3CCNCC3)c2n1.Cl | inactive | inactive |  |  |  |  |  | inactive |  | EC50 (Toll-like receptor 8; hek293): Not Active; EC50 (Toll-like receptor 7; hek293): Not Active
CCCCOc1nc(N)c2[nH]c(=O)n(CCC3CCNCC3)c2n1.Cl | Active | Active | Non-toxic | Dose-dependent effect | 4.91 | 231000 | 150 | Active | Dose-dependent effect | 
CCCCOc1nc(N)c2[nH]c(=O)n(CCCCCC3CCNCC3)c2n1.Cl | Active | Active | Toxic | Dose-dependent effect | 31.5 |  | 100 | Active | Dose-dependent effect | Activity (Homo sapiens [7]): Dose-dependent effect; Activity (Homo sapiens [8]): Dose-dependent effect; Activity (Homo sapiens [9]): Dose-dependent effect; Activity (Homo sapiens [10]): Dose-dependent effect; Activity (Homo sapiens [11]): Dose-dependent effect; Activity (Homo sapiens [12]): Active; Activity (Homo sapiens [13]): Dose-dependent effect; Activity (Homo sapiens [14]): Dose-dependent effect; Activity (Homo sapiens [15]): inactive; Activity (Homo sapiens [16]): Dose-dependent effect
CCCCOc1nc(N)c2[nH]c(=O)n(CCCCCCC3CCNCC3)c2n1.Cl | Active | Active |  | Dose-dependent effect | 28.5 | 29000 | 230 | Active | Dose-dependent effect | 
CCCCOc1nc(N)c2[nH]c(=O)n(CCCC3CCNCC3)c2n1.Cl | Active | Active | Non-toxic | Dose-dependent effect | 8.27 | 260000 | 620 | Active | Dose-dependent effect | 
CCCCOc1nc(N)c2[nH]c(=O)n(CC3CCNCC3)c2n1.Cl | inactive | Active | Non-toxic |  | 2.95 |  | 3950 | inactive | Dose-dependent effect | Activity (Homo sapiens [7]): Dose-dependent effect; Activity (Homo sapiens [17]): Active; Activity (Homo sapiens [18]): Active; Activity (Homo sapiens [8]): Dose-dependent effect; Activity (Homo sapiens [9]): Dose-dependent effect; Activity (Homo sapiens [10]): Dose-dependent effect; Activity (Homo sapiens [11]): Dose-dependent effect; Activity (Homo sapiens [13]): Dose-dependent effect; Activity (Homo sapiens [14]): Dose-dependent effect; Activity (Homo sapiens [16]): Dose-dependent effect
